Bioassay records from PubChem.
Rows were chosen to be rich in hits. Some 2.2% of all compounds tested hit in one or more screens of this group.
Rin1 Abl inh: inhibitors of human Rin1-Abl protein interaction; inhibition, % at 7.35 µM; TR-FRET Rin1/Abl binding, biochemical; P00519+Q13671; 360,000 tested, 0.4% active; in the data active = inhibition above about 5%, passing the limit was not always enough
UBC9 SUMO inh: blocks human SUMOylation mediated by UBC9. HTRF SUMOylation assay, SAE1/SAE2 + UBC9, in vitro. inhibition, % at 35 µM. 290,000 tested, 0.36% active. AID 2006; in the data active = inhibition above about 50%, passing the limit was not always enough; inconclusive = no clear call, values can overlap the other calls
Target sequence (P63279 whole entry, looked up): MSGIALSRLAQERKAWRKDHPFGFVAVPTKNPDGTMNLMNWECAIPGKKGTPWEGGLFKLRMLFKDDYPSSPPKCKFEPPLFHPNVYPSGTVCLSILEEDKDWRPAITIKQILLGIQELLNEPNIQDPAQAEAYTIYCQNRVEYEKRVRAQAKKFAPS
PAD4 inh: inhibitors of human PAD4. Q9UM07. 330,000 tested, 0.41% active. AID 485272. recombinant PAD4, RCA probe fluorescence polarization. inhibition, % at 6.36 µM;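 active = percent inhibition above a cutoff equal to the mean of all tested compounds plus 3 SD, cut at about 15% in these data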;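 note: 0% = PAD4 with RCA probe and DMSO and 100% = probe without PAD4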
UBC13 polyUb: inhibitors of human UBC13 polyubiquitin chain formation | TR-FRET | AID 485273 | 330,000 tested, 0.47% active | P61088 | inhibition, % at 20 µM; in the data active = inhibition above about 45%, passing the limit was not always enough; inconclusive = no clear call, values can overlap the other calls
Target sequence (P61088 whole entry, looked up): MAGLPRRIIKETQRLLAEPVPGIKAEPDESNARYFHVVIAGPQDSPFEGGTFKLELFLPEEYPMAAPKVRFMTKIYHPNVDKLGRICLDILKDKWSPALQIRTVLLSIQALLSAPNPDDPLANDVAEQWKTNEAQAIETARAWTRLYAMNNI
Apaf1 inhib: human Apaf-1 inhibition. reconstituted apoptosome caspase-3 activity, DEVD-Rh110 fluorescence. 330,000 tested, 0.71% active. inhibition, % at 20 µM. O14727; active = inhibition of at least 40% at 20 µM;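 note: plate controls were DMSO wells for no effect and DEVD-CHO caspase inhibitor wells for full effect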
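Material: biochemical Apaf-1 apoptosome reconstitution. Medium: Hepes buffer, pH 7.5. Also added: cytochrome c activation, bis-DEVD rhodamine 110 substrate. Timing: 30 min compound preincubation, 50 min activation, room temperature. Measured by: rhodamine 110 fluorescence at Ex 480/Em 540 nm.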
GSTO1 counter: blocks human GSTO1 in RBBP9 counter-screen; P78417; AID 1974; recombinant GSTO1, activity-based probe fluorescence polarization; 300,000 tested, 1.1% active; inhibition, % at 5.96 µM;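 active = inhibition above the campaign mean inhibition plus 3 SD, cut at about 35% in these data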;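 note: 0% = GSTO1-1 with DMSO and 100% = wells lacking GSTO1-1 enzyme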
Target sequence (P78417 whole entry, looked up): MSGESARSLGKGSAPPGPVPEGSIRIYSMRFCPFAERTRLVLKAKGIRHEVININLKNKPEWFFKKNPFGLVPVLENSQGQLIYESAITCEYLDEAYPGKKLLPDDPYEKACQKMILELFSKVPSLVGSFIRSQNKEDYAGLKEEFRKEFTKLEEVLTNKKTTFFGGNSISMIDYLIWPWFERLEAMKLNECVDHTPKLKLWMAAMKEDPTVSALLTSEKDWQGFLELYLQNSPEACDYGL
An asterisk follows results filed as active; ? = inconclusive; nt = not tested or not shown.

SMILES	Rin1 Abl inh	UBC9 SUMO inh	PAD4 inh	UBC13 polyUb	Apaf1 inhib	GSTO1 counter
Cc1ccc(C(NC(=O)N2CCOCC2)=C(Cl)Cl)cc1F	0.5	8.5	4.7	-6.0	0.6	36.5*
CC(=O)c1cccc(CN2CCCC(C(=O)Nc3ccc(-c4ccco4)cc3)C2)c1 (centres undefined)	4.5	4.7	5.3	7.3	9.2	-5.4
O=C(CCl)Nc1ccccc1C(=O)NCc1ccccc1	2.4	9.2	-0.8	12.2	-5.3	85.9*
CC1CCc2sc(C(=O)NN=C3CCCC3)cc2C1 (centres undefined)	-0.9	nt	nt	nt	nt	nt
CCCC(=O)NC(c1ccc(C(C)C)cc1)c1ccc2cccnc2c1O (centres undefined)	0.5	-36.6	-2.2	-12.8	-9.8	-1.6
COc1ccccc1Nc1nc(Cl)c(C=O)s1	0.7	16.7	-3.1	-20.5	-7.5	47.0*
Cc1cccn2c(=O)c3cc(C(=O)NC4CCCCCC4)sc3nc12	-2.4	55.3*	2.5	11.8	7.0	-6.4
CCOc1ccc(NS(=O)(=O)c2ccc3[nH]cc(C(=O)N(CC)CC)c(=O)c3c2)cc1	-0.8	3.5	-0.1	-1.9	-2.1	36.1*
CCOC(=O)C(C)(C)N(Cc1cccc(C)c1)S(=O)(=O)c1ccc(Cl)c([N+](=O)[O-])c1	-1.2	-13.7	-1.9	7.7	15.2	61.2*
C#CCOCCOCCOCCNc1nc(N2CCN(C(=O)Cn3cc(CCCCN)nn3)CC2)nc(N2CCN(C(=O)Cn3cc(CC(C)O)nn3)CC2)n1 (centres undefined)	1.4	2.8	-4.2	8.5	4.5	7.0
Cc1cccn2c(=O)c3cc(C(=O)NC4CCS(=O)(=O)C4)sc3nc12 (centres undefined)	-4.4	26.3	5.0	5.6	7.7	6.8
COc1ccc(C2=Nc3ccccc3C2(O)CCN2C(=O)c3ccccc3C2=O)cc1 (centres undefined)	-2.7	nt	nt	nt	nt	nt
C#CCOCCOCCOCCNc1nc(N2CCN(C(=O)CCCCCCCCCCNC(=O)[C@H](CO)n3cc(CCCCCN)nn3)CC2)nc(N2CCN(C(=O)CCCCCCCCCCNC(=O)[C@H](CCCN=C(N)N)n3cc(C[C@@H](C)CC)nn3)CC2)n1	nt	nt	-12.4	128.6*	60.9*	-9.0
Cc1csc(N/N=C/c2ccc(O)c([N+](=O)[O-])c2)n1	-7.8	7.7	5.1	-25.9	10.3	84.3*
CC(=O)N/C(=N/c1nc(C)cc(C)n1)Nc1ccc(C)cc1C	-1.3	0.3	0.1	4.9	1.3	-3.8
Cc1ccc(SCC2=NN(c3nc(C)cc(C)n3)C(=O)C2)cc1	-0.5	-64.1	-3.2	-10.1	18.5	36.9*
CC(C)c1ccc(NS(=O)(=O)c2ccc3[nH]cc(C(=O)N4CCC(C(N)=O)CC4)c(=O)c3c2)cc1	-1.0	-6.0	-4.9	-14.6	8.1	55.2*
Cc1cc(F)ccc1NC(=O)c1cc(S(=O)(=O)N2CCc3ccccc32)cn1C	-1.2	34.5	0.9	0.8	1.9	-1.8
O=S(=O)(N=C1C=CC(=NS(=O)(=O)c2ccccc2)c2ccccc21)c1ccccc1	2.9	nt	nt	nt	nt	nt
CCC(=O)NC(c1ccc(Cl)cc1Cl)c1ccc2cccnc2c1O (centres undefined)	1.3	50.1*	-0.6	-14.8	19.1	-12.1
CC1(C(=O)NS(=O)(=O)c2cccc(Cl)c2)CCN1C(=O)c1cccc2ccccc12 (centres undefined)	-0.4	nt	nt	nt	nt	nt
Cn1c(-c2ccc(C=O)s2)nc2ccccc21	-3.1	56.2*	-3.2	17.3	1.0	-6.3
Cc1cc(S(=O)(=O)N2CCCCC2)ccc1OCC(=O)Nc1ccccc1	0.7	0.7	1.0	-3.6	18.7	2.8
C/C(=N\NC(=S)Nc1ccccc1C)c1ccc(O)cc1	-3.3	0.0	1.7	49.6*	-10.7	9.5
Cn1c(C(=O)NCC2CCCO2)cc2c(=O)n3ccccc3nc21 (centres undefined)	-4.1	52.9*	5.3	8.7	8.3	0.3
SMILES	Rin1 Abl inh	UBC9 SUMO inh	PAD4 inh	UBC13 polyUb	Apaf1 inhib	GSTO1 counter
CNc1ccc(Br)cc(C(=O)/C=C/c2cccc(OC)c2)c1=O	3.7	31.7	-3.6	-13.2	18.3	35.5*
OC(c1cccc(Cl)c1)c1nc(/C=C/c2ccccc2)cs1 (centres undefined)	1.2	nt	nt	nt	nt	nt
NCC[C@H](O)C(=O)N[C@@H]1C[C@H](N)[C@@H](O[C@H]2O[C@H](CN)[C@@H](O)[C@H](O)[C@H]2O)[C@H](O)[C@H]1O[C@H]1O[C@H](CO)[C@@H](O)[C@H](N)[C@H]1O	-3.3	70.9*	nt	nt	nt	nt
CC1CCCN(Cc2nc(Cc3ccccc3Cl)no2)C1 (centres undefined)	-4.1	10.8	1.7	0.9	-10.4	7.9
CCOc1ccccc1NC(=O)CCn1ccnc1	0.5	13.4	-0.6	6.1	2.2	9.2
COCCN(C(=O)CCl)C(C(=O)NC1CCCCC1)c1ccccc1C (centres undefined)	-2.1	14.0	2.5	9.3	-6.7	99.4*
CN1c2ccccc2C(C)(C)[C@]12C=Cc1cc(O)ccc1O2	-2.8	-7.2	-75.6	-24.5	18.8	2.4
O=[N+]([O-])c1cc(CN2CCOCC2)c2cccnc2c1O	nt	89.0*	nt	nt	nt	nt
CCC(=O)Nc1nc(CC(=O)Nc2ccccc2OC)cs1	0.6	6.8	-6.5	1.8	4.1	-3.4
O=c1cc(-c2ccc(O)c(O)c2)oc2cc(O[C@@H]3O[C@H](CO)[C@@H](O)[C@H](O)[C@H]3O)cc(O)c12	24.0*	nt	-1.6	27.0	7.0	nt
O=[N+]([O-])c1ccc(N2CCCCC2)nc1N1CCCCC1	-6.2	-13.4	-1.6	-16.2	11.4	6.5
COc1ccc(N=C2NC(=O)/C(=C\C=C\c3ccco3)S2)cc1	1.7	84.8*	nt	-3.1	22.4	nt
C[C@@H]1O[C@@H](OC[C@H]2O[C@@H](Oc3cc(O)c4c(=O)cc(-c5ccc(O)c(O)c5)oc4c3)[C@H](O)[C@@H](O)[C@@H]2O)[C@H](O)[C@H](O)[C@H]1O	6.2	nt	1.8	-16.4	2.6	nt
CCN1CCN(c2ccc(S(=O)(=O)N3CCOCC3)cc2NC(=O)C(C)Oc2cccc(Cl)c2)CC1 (centres undefined)	4.8	nt	0.4	-3.6	16.4	-4.5
COc1ccc2[nH]c3c(=O)n(/N=C/c4ccc(OC)c(CN5CCCC5)c4)c(C)nc3c2c1	-0.8	21.9	2.5	11.6	43.1*	7.0
C=CC(=O)Nc1ccc(CN2C(=O)N(c3c(Cl)c(OC)cc(OC)c3Cl)Cc3cnc(NCCCCN(CC)CC)nc32)cc1	2.9	nt	-3.3	63.2*	62.9*	nt
CC1=CC2=C(OC1N(C)C)c1cccc3cccc(c13)C2=O (centres undefined)	-0.9	-2.3	17.9*	-11.2	0.8	9.1
CSc1ccc(-c2sc(Nc3cccc4ccccc34)n[n+]2-c2ccccc2)cc1	2.3	-2.8	-9.4	-53.4	4.5	37.0*
Cc1ccc(NC(=O)C2CCN(S(=O)(=O)c3c(C)noc3/C=C/N(C)C)CC2)cc1	3.4	18.4	-5.1	-12.7	3.4	-1.7
Cc1ccc(-n2c(C)cc(C)c(C#N)c2=O)cc1Cl	0.2	14.5	4.8	6.0	-6.2	-7.1
CCn1c(=S)sc2c(=O)n(CC(=O)NC(C)CCc3ccccc3)c(C)nc21 (centres undefined)	0.6	-14.2	0.1	-4.7	13.6	34.8*
COc1ccccc1CC1CC(=O)N(c2ccc([N+](=O)[O-])cc2)C1=O (centres undefined)	-0.1	nt	nt	nt	nt	nt
CC(=O)NCc1ccc(C(=O)CCl)cc1	1.0	7.2	4.3	0.6	-0.7	50.2*
Fc1ccc(NC(=S)Nc2cccc3ccccc23)cc1	-5.2	97.4	-1.8	-36.8	84.7*	-2.2
CCC(=O)NC(c1ccc(C)cc1)c1cc([N+](=O)[O-])c2cccnc2c1O (centres undefined)	2.7	-9.8	24.9*	nt	nt	13.4
CN(C)c1ccc(/C=C2/C(=O)N(c3ccc([N+](=O)[O-])cc3)N=C2N2CCOCC2)cc1	nt	87.2*	nt	nt	nt	nt
